Measured values from different studies.
Protocols differ between the studies behind these lines.

For `CCCCOC(=O)NS(=O)(=O)c1sc(CC(C)C)cc1-c1ccc2c(c1)CCN(C(C)=O)C2`, the kinetic solubility was 45 µM (aqueous buffer; pH 7.4, 37 °C).
For `CC(=O)Nc1cc(Nc2cc(NC3CC3)n3ncc(C#N)c3n2)ccc1N(C)[C@@H]1CCOC1`, the kinetic solubility was 25 µg/mL (shake flask; PBS; 24 h, pH 7.4, 22 °C).
For `Cc1cc(Nc2ccc(C(F)(F)F)cc2)c2ccccc2n1`, the kinetic solubility was over 330 µM (simulated gastric fluid; pH 2, acidic).
For `O=C(/C=C/c1cccnc1)NCCCCC1CCN(C(=O)c2ccccc2)CC1`, the kinetic solubility was 225 µM (PBS; 90 min, pH 7.4).
`CCn1cc(-c2cc(Cn3ccnc3)cc3c2OCCN([C@H](c2cc(OC)ccn2)C2CC2)C3=O)c(C(F)(F)F)n1` gave a kinetic solubility of 74 µM (PBS; 1 h, pH 7.4).
The kinetic solubility of `CC(=O)Nc1cc(Nc2cc(NC3CC3)n3ncc(C#N)c3n2)ccc1N(C)C[C@@H]1CCCN1` is reported as 68 µg/mL (shake flask; PBS; 24 h, pH 7.4, 22 °C).
`O=C(O)CN(CCCc1ccccc1)CC(=O)N[C@H](CO)Cc1c[nH]cn1` has a kinetic solubility of 180 µM (PBS; 24 h, pH 7.4).
`CN[C@H]1CCN(c2ccc(Nc3cc(NC4CC4)n4ncc(C#N)c4n3)cc2NC(C)=O)C1` gave a kinetic solubility of 49 µg/mL (shake flask; PBS; 24 h, pH 7.4, 22 °C).
`CCCC#Cc1ccc([C@@H](CO)C(=O)N[C@H](C)c2ccccc2)cc1` gave a kinetic solubility of 7.4 µM (PBS; pH 7.4).
`CN[C@@H]1CCCN(c2ccc(Nc3cc(NC4CC4)n4ncc(C#N)c4n3)cc2NC(C)=O)C1` has a kinetic solubility of 52 µg/mL (shake flask; PBS; 24 h, pH 7.4, 22 °C).
The kinetic solubility of `CNC(=O)[C@H](Cc1c[nH]cn1)NC(=O)CN(CCCc1ccccc1)CC(=O)O` is reported as 170 µM (PBS; 24 h, pH 7.4).
For `Cc1cc(Nc2ccc(S(F)(F)(F)(F)F)cc2)n2ccnc2n1`, the kinetic solubility was 8.9 µM (PBS; pH 6.5).
`CCCCOC(=O)NS(=O)(=O)c1sc(CC(C)C)cc1-c1ccc2c(c1)CN(C(C)=O)CC2` gave a kinetic solubility of 31 µM (aqueous buffer; pH 7.4, 37 °C).
`COC(=O)CN(CCCc1ccccc1)CC(=O)N[C@@H](Cc1c[nH]cn1)c1nc(C)no1` has a kinetic solubility of 172 µM (PBS; 24 h, pH 7.4).
For `COc1ccn2c(Nc3ccccc3F)c(-c3ccncn3)nc2c1`, the kinetic solubility was 163 µM (aqueous buffer; 24 h).
`CCCCOC(=O)NS(=O)(=O)c1sc(CC(C)C)cc1-c1ccc(OC(F)(F)F)c(Cn2ccnc2)c1` has a kinetic solubility of 52 µM (aqueous buffer; pH 7.4, 37 °C).
The kinetic solubility of `CC(=O)Nc1cc(Nc2cc(NC3CC3)n3ncc(C#N)c3n2)ccc1N[C@@H]1CCCOC1` is reported as 2.4 µg/mL (shake flask; PBS; 24 h, pH 7.4, 22 °C).
With `COC(=O)[C@H](Cc1c[nH]cn1)NC(=O)CN(CC(=O)O)Cc1ccccc1` the kinetic solubility was 154 µM (PBS; 24 h, pH 7.4).
`CCC(=O)Nc1cc(Nc2cc(NC3CC3)n3ncc(C#N)c3n2)ccc1N1CCC[C@@H](NC)C1` gave a kinetic solubility of 65 µg/mL (shake flask; PBS; 24 h, pH 7.4, 22 °C).
For `CCOC(=O)NS(=O)(=O)c1sc(CC(C)C)cc1-c1ccc2c(c1)CN(C)C(=O)C2`, the kinetic solubility was 61 µM (aqueous buffer; pH 7.4, 37 °C).
For `COC(=O)CN(CC(=O)N[C@@H](Cc1c[nH]cn1)C(=O)OC)Cc1ccccc1`, the kinetic solubility was 191 µM (PBS; 24 h, pH 7.4).
